Measured values taken from ChEMBL document CHEMBL2412970, “Synthesis and anticancer activity of 2,4-disubstituted furo[3,2-b]indole derivatives” (Eur J Med Chem, 2013).
Active and inactive are the calls of the source. The calls are words filed in the database; no cut-off is given here.

What was measured:
UO-31 = assay: Cytotoxicity against human UO31 cells after 48 hrs by sulforhodamine B assay; format: functional; details: UO-31, 48 h
A498 [1] = assay: Induction of cell cycle arrest at G2/M phase in human A498 cells assessed as increase in cyclin B1 expression at 0.5 uM after 6 hrs by Western blotting analysis; format: functional, cell-based
How it was run: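 A498 cells exposed to 0.5 µM for 6, 12, 24, 36 or 48 h, then lysed on ice 30 min and spun 12 000g 20 min. Protein measured by Bradford; 20 µg per lane run on 10% SDS-PAGE, transferred to nitrocellulose, probed for cyclin B1 and CDK1, β-actin as loading control; n = 3 independent experiments.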

RXF 393 = assay: Cytotoxicity against human RXF393 cells after 48 hrs by sulforhodamine B assay; format: functional; details: RXF 393, 48 h
OVCAR-3 = assay: Cytotoxicity against human OVCAR3 cells after 48 hrs by sulforhodamine B assay; format: functional; details: OVCAR-3, 48 h
A498 [2] = assay: Antitumor activity against human A498 cells xenografted in ip dosed BALB/cAnN.Cg-Foxn1nu/CrlNarl nude mouse assessed as suppression of tumor growth administered qd for 5 times a week for 28 days measured every 7 days; format: functional, organism-based
How it was run: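 Male nude mice (18–20 g, 4–6 weeks) were inoculated subcutaneously with A498 cells, 2 × 10⁶ per mouse in 0.1 mL PBS. Once tumors reached 100 mm³, mice were randomized and given ip doses of 30 or 60 mg/kg, 5 times per week for 4 weeks. Body weight and tumor size were recorded every 7 days over 28 days. Volume = 1/2 ([…]).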

IGROV-1 = assay: Cytotoxicity against human IGROV1 cells after 48 hrs by sulforhodamine B assay; format: functional; details: IGROV-1, 48 h
A498 [3] = assay: Induction of apoptosis in human A498 cells assessed as late apoptotic cells at 0.5 uM after 48 hrs by AnnexinV/FITC-propidium iodide staining-based flow cytometry (reference value: 9.6%); format: functional
How it was run: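 Flow cytometry with annexin V-FITC/PI double labeling of A498 cells treated for 12, 24, 36 or 48 h; untreated cells served as the 0 h control. Stained in binding buffer for 15 min at room temperature in the dark, with more binding buffer added just before analysis. Annexin V+/PI− (Q4) counted as early apoptotic and annexin V+/PI+ (Q2) as late apoptotic.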

MDA-MB-231 = assay: Cytotoxicity against human MDA-MB-231 cells after 48 hrs by sulforhodamine B assay; format: functional; details: MDA-MB-231, 48 h
A498 [4] = assay: Cell cycle arrest in human A498 cells assessed as accumulation at G0/G1 phase at 0.5 uM after 36 hrs by propidium iodide staining-based flow cytometry (reference value: 78.70 +/- 0.02%); format: functional
TK-10 = assay: Cytotoxicity against human TK10 cells after 48 hrs by sulforhodamine B assay; format: functional; details: TK-10, 48 h
A549 = assay: Cytotoxicity against human A549/ATCC cells after 48 hrs by sulforhodamine B assay; format: functional; details: A549, 48 h
K562 = assay: Cytotoxicity against human K562 cells after 48 hrs by sulforhodamine B assay; format: functional; details: K562, 48 h
Malme-3M = assay: Cytotoxicity against human MALME-3M cells after 48 hrs by sulforhodamine B assay; format: functional
SN12C = assay: Cytotoxicity against human SN12C cells after 48 hrs by sulforhodamine B assay; format: functional
M14 = assay: Cytotoxicity against human M14 cells after 48 hrs by sulforhodamine B assay; format: functional; details: M14, 48 h
U-251 = assay: Cytotoxicity against human U251 cells after 48 hrs by sulforhodamine B assay; format: functional; details: U-251, 48 h
OVCAR-4 = assay: Cytotoxicity against human OVCAR4 cells after 48 hrs by sulforhodamine B assay; format: functional; details: OVCAR-4, 48 h
Mus musculus = assay: Toxicity in BALB/cAnN.Cg-Foxn1nu/CrlNarl nude mouse assessed as change in body weight at 30 to 60 mg/kg/day, ip qd administered 5 times a week for 28 days measured every 7 days; format: organism-based; set-up: route intraperitoneal; details: in vivo
How it was run: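 Male nude mice, 18–20 g, 4–6 weeks old, carried subcutaneous A498 xenografts (2 × 10⁶ cells in 0.1 mL PBS). Once nodules reached 100 mm³, mice were randomized, eight per group. They received ip 30 or 60 mg/kg 5 times weekly for 4 weeks, with body weight and tumor size recorded every 7 days over 28 days.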

A498 [5] = assay: Cell cycle arrest in human A498 cells assessed as accumulation at sub-G1 phase at 0.5 uM after 48 hrs by propidium iodide staining-based flow cytometry (reference value: 0.10 +/- 0.07%); format: functional
A498 [6] = assay: Cell cycle arrest in human A498 cells assessed as accumulation at G0/G1 phase at 0.5 uM after 48 hrs by propidium iodide staining-based flow cytometry (reference value: 78.70 +/- 0.02%); format: functional
A498 [7] = assay: Cell cycle arrest in human A498 cells assessed as accumulation at S phase at 0.5 uM after 36 hrs by propidium iodide staining-based flow cytometry (reference value: 15.92 +/- 0.03%); format: functional
HOP-62 = assay: Cytotoxicity against human HOP62 cells after 48 hrs by sulforhodamine B assay; format: functional; details: HOP-62, 48 h
KM12 = assay: Cytotoxicity against human KM12 cells after 48 hrs by sulforhodamine B assay; format: functional; details: KM12, 48 h
SNB-75 = assay: Cytotoxicity against human SNB75 cells after 48 hrs by sulforhodamine B assay; format: functional; details: SNB-75, 48 h
A498 [8] = assay: Cell cycle arrest in human A498 cells assessed as accumulation at S phase at 0.5 uM after 48 hrs by propidium iodide staining-based flow cytometry (reference value: 15.92 +/- 0.03%); format: functional
A498 [9] = assay: Cytotoxicity against human A498 cells assessed as cell shrinkage at 0.5 uM after 24 hrs by phase contrast microscopy; format: functional, cell-based
How it was run: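 A498 cells were plated at 5 × 10⁵ per well and exposed to 0.5 µM for 24 h. Cell rounding and shrinkage were scored by microscopy against untreated control cells.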

[10] = read-out: pLC50 (the source's name) (converted)

**Q.** Which results are given for `OCc1ccc(Cn2c3ccccc3c3oc(CO)cc32)o1`?
**A.** GI50 (UO-31): 50.1 µM; CC50 (UO-31; [10]): > 100 µM; TGI (UO-31; read-out: pTGI): > 100 µM; Activity (A498 [1]): Active; GI50 (RXF 393): 75.9 µM; CC50 (RXF 393; [10]): > 100 µM; TGI (RXF 393; read-out: pTGI): > 100 µM; GI50 (OVCAR-3): 8.91 µM; CC50 (OVCAR-3; [10]): > 100 µM; TGI (OVCAR-3; read-out: pTGI): > 100 µM; Activity (A498 [2]): Dose-dependent effect; GI50 (IGROV-1): 4.68 µM; CC50 (IGROV-1; [10]): > 100 µM; TGI (IGROV-1; read-out: pTGI): > 100 µM; Activity (A498 [3]): 21.2%; GI50 (MDA-MB-231): 74.1 µM; CC50 (MDA-MB-231; [10]): > 100 µM; TGI (MDA-MB-231; read-out: pTGI): > 100 µM; Activity (A498 [4]): 69.69%; GI50 (TK-10): 0.537 µM; CC50 (TK-10; [10]): > 100 µM; TGI (TK-10; read-out: pTGI (converted)): 3.24 µM; GI50 (A549): 64.6 µM; CC50 (A549; [10]): > 100 µM; TGI (A549; read-out: pTGI): > 100 µM; GI50 (K562): 45.7 µM; CC50 (K562; [10]): > 100 µM; TGI (K562; read-out: pTGI): > 100 µM; GI50 (Malme-3M): > 100 µM; CC50 (Malme-3M; [10]): > 100 µM; TGI (Malme-3M; read-out: pTGI): > 100 µM; GI50 (SN12C): > 100 µM; CC50 (SN12C; [10]): > 100 µM; TGI (SN12C; read-out: pTGI): > 100 µM; GI50 (M14): 13.2 µM; CC50 (M14; [10]): > 100 µM; TGI (M14; read-out: pTGI): > 100 µM; GI50 (U-251): 30.9 µM; CC50 (U-251; [10]): > 100 µM; TGI (U-251; read-out: pTGI): > 100 µM; GI50 (OVCAR-4): 4.27 µM; CC50 (OVCAR-4; [10]): > 100 µM; TGI (OVCAR-4; read-out: pTGI): > 100 µM; Activity (Mus musculus): Non-toxic; Activity (A498 [5]): 12.76%; Activity (A498 [6]): 71.26%; Activity (A498 [7]): 14.33%; GI50 (HOP-62): > 100 µM; CC50 (HOP-62; [10]): > 100 µM; TGI (HOP-62; read-out: pTGI): > 100 µM; GI50 (KM12): > 100 µM; CC50 (KM12; [10]): > 100 µM; TGI (KM12; read-out: pTGI): > 100 µM; GI50 (SNB-75): 46.8 µM; CC50 (SNB-75; [10]): > 100 µM; TGI (SNB-75; read-out: pTGI): > 100 µM; Activity (A498 [8]): 10.64%; Activity (A498 [9]): Active
